Assay results as given in ChEMBL document CHEMBL1641369, “The synthesis and biological evaluation of 2-(3-methyl or 3-phenylisoxazol-5-yl)-3-aryl-8-thiabicyclo[3.2.1]octanes” (Bioorg Med Chem Lett, 2011).

Columns and labels:
[1] = target: Sodium-dependent dopamine transporter (Homo sapiens, UniProt Q01959); test: Displacement of [3H]WIN35428 from human DAT transfected cell membrane
[2] = target: Sodium-dependent serotonin transporter (Homo sapiens, UniProt P31645); test: Displacement of [3H]citalopram from human SERT expressed in HEK293 cell membrane; assay type: cell membranes
How it was run: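 Human SERT was labelled with [3H]citalopram at a fixed concentration and competed against a range of test-drug concentrations. Nonspecific binding was measured with fluoxetine at 10 μM. IC50 reported as mean ± SEM of at least three independent experiments, each run in triplicate. Some entries are screening data from replicate triplicate experiments.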

Sequence of Sodium-dependent serotonin transporter (P31645 whole entry): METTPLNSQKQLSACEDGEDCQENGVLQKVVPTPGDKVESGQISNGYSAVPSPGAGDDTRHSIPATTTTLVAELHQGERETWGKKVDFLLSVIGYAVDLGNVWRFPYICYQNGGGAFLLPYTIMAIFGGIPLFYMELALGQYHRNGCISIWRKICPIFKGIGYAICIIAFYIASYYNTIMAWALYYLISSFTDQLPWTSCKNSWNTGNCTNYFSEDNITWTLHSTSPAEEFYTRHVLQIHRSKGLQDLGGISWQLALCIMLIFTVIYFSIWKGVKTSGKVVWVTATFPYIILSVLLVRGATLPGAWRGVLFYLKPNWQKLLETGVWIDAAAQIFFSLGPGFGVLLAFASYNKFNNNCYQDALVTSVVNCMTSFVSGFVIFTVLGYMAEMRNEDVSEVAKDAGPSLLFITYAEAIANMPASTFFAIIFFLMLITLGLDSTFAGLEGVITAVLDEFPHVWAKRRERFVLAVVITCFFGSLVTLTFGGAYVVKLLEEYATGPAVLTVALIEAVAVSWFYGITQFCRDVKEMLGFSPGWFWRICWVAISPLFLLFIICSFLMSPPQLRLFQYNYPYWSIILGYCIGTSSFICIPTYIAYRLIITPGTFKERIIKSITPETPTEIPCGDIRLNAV
Sequence of Sodium-dependent dopamine transporter (Q01959 whole entry): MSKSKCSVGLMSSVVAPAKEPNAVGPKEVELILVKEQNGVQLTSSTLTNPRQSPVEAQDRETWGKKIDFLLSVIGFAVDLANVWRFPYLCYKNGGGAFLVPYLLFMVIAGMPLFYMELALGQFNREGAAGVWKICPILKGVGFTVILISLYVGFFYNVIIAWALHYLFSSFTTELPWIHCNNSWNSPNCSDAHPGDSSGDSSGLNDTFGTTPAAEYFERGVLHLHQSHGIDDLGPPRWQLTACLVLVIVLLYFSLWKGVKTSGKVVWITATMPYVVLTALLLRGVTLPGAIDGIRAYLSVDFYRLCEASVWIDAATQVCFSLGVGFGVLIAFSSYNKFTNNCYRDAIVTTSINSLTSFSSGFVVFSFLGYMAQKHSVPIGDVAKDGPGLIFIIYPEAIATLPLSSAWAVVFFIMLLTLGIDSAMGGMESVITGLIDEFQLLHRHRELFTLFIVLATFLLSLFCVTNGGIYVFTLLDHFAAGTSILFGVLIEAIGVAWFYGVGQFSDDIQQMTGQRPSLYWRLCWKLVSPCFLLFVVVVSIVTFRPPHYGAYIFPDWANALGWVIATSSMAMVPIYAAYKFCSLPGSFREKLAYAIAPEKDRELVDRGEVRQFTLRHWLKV

SMILES | IC50 [1] [nM] | IC50 [2] [nM]
c1ccc(-c2cc(C3C4CCC(C[C@@H]3c3ccccc3)S4)on2)cc1 (stereo partly specified) | 157 | > 10000
Cc1cc([C@@H]2C3CCC(C[C@@H]2c2ccc(Br)cc2)S3)on1 (stereo partly specified) | 14 | 755
Clc1ccc([C@@H]2CC3CCC(S3)C2c2cc(-c3ccccc3)no2)cc1Cl (stereo partly specified) | 497 | > 10000
Cc1cc([C@@H]2C3CCC(C[C@H]2c2ccccc2)S3)on1 (stereo partly specified) | 65 | > 10000
Cc1cc([C@@H]2C3CCC(C[C@H]2c2ccc(Br)cc2)S3)on1 (stereo partly specified) | 46.6 | > 4000
Fc1ccc([C@@H]2CC3CCC(S3)C2c2cc(-c3ccccc3)no2)cc1 (stereo partly specified) | 456 | > 10000
Cc1cc(C2=C(c3ccccc3)CC3CCC2S3)on1 (stereo unspecified) | > 2000 | > 10000
Cc1cc([C@@H]2C3CCC(C[C@H]2c2ccc(Cl)cc2)S3)on1 (stereo partly specified) | 32.7 | > 7000
c1ccc(-c2cc(C3C4CCC(C[C@H]3c3ccccc3)S4)on2)cc1 (stereo partly specified) | > 1000 | > 10000
Cc1cc([C@@H]2C3CCC(C[C@H]2c2ccc(F)cc2)S3)on1 (stereo partly specified) | 22 | > 10000
Brc1ccc([C@@H]2CC3CCC(S3)C2c2cc(-c3ccccc3)no2)cc1 (stereo partly specified) | 238 | > 10000
Cc1cc([C@@H]2C3CCC(C[C@@H]2c2ccccc2)S3)on1 (stereo partly specified) | 12 | > 10000
Clc1ccc([C@@H]2CC3CCC(S3)C2c2cc(-c3ccccc3)no2)cc1 (stereo partly specified) | 130 | > 10000
Cc1cc(C2=C(c3ccc(F)cc3)CC3CCC2S3)on1 (stereo unspecified) | > 1000 | > 10000
Fc1ccc(C2=C(c3cc(-c4ccccc4)no3)C3CCC(C2)S3)cc1 (stereo unspecified) | > 2000 | > 10000
Cc1cc(C2=C(c3ccc(Cl)c(Cl)c3)CC3CCC2S3)on1 (stereo unspecified) | 69.2 | > 10000
Clc1ccc(C2=C(c3cc(-c4ccccc4)no3)C3CCC(C2)S3)cc1Cl (stereo unspecified) | 332 | > 10000
Clc1ccc(C2=C(c3cc(-c4ccccc4)no3)C3CCC(C2)S3)cc1 (stereo unspecified) | 66.5 | > 10000
Cc1cc([C@@H]2C3CCC(C[C@@H]2c2ccc(F)cc2)S3)on1 (stereo partly specified) | 7 | > 1000
Fc1ccc([C@H]2CC3CCC(S3)C2c2cc(-c3ccccc3)no2)cc1 (stereo partly specified) | 49 | > 10000
Clc1ccc([C@H]2CC3CCC(S3)C2c2cc(-c3ccccc3)no2)cc1Cl (stereo partly specified) | 269 | > 10000
Cc1cc([C@@H]2C3CCC(C[C@@H]2c2ccc(Cl)c(Cl)c2)S3)on1 (stereo partly specified) | 43.5 | 766
c1ccc(C2=C(c3cc(-c4ccccc4)no3)C3CCC(C2)S3)cc1 (stereo unspecified) | > 5000 | > 10000
Brc1ccc(C2=C(c3cc(-c4ccccc4)no3)C3CCC(C2)S3)cc1 (stereo unspecified) | 126 | > 10000
Cc1cc([C@@H]2C3CCC(C[C@@H]2c2ccc(Cl)cc2)S3)on1 (stereo partly specified) | 7.2 | > 1000
Cc1cc(C2=C(c3ccc(Cl)cc3)CC3CCC2S3)on1 (stereo unspecified) | 155 | > 10000
Cc1cc(C2=C(c3ccc(Br)cc3)CC3CCC2S3)on1 (stereo unspecified) | 139 | > 10000
Cc1cc([C@@H]2C3CCC(C[C@H]2c2ccc(Cl)c(Cl)c2)S3)on1 (stereo partly specified) | 101 | > 2000
